These results are taken from ChEMBL document CHEMBL4130626, “α-Arylidene Diacylglycerol-Lactones (DAG-Lactones) as Selective Ras Guanine-Releasing Protein 3 (RasGRP3) Ligands” (J Med Chem, 2018).

Assay [1] has as its target Protein kinase C alpha type (Homo sapiens, UniProt P17252). Put plainly: Displacement of [3H]PDBu from full length recombinant human PKCalpha expressed in baculovirus expression system after 5 mins by scintillation counting. The method, boiled down:
(§1)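 Competition of [3H]PDBu binding by polyethylene glycol precipitation, with 100 µg/ml phosphatidylserine and ≤0.003% Triton X-100, 5 min at 37 °C. Proteins: full-length purified human PKCα, PKCε; full-length RasGRP1; MBP-RasGRP3 from E. coli BL21(DE3) induced with 0.3 mM IPTG 6 h at room temperature. Ki mean ± SEM of ≥2 experiments, triplicate points.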

Assay [2] addresses T1, Protein kinase C epsilon type (Homo sapiens, UniProt Q02156).
T1 sequence (Q02156 whole entry): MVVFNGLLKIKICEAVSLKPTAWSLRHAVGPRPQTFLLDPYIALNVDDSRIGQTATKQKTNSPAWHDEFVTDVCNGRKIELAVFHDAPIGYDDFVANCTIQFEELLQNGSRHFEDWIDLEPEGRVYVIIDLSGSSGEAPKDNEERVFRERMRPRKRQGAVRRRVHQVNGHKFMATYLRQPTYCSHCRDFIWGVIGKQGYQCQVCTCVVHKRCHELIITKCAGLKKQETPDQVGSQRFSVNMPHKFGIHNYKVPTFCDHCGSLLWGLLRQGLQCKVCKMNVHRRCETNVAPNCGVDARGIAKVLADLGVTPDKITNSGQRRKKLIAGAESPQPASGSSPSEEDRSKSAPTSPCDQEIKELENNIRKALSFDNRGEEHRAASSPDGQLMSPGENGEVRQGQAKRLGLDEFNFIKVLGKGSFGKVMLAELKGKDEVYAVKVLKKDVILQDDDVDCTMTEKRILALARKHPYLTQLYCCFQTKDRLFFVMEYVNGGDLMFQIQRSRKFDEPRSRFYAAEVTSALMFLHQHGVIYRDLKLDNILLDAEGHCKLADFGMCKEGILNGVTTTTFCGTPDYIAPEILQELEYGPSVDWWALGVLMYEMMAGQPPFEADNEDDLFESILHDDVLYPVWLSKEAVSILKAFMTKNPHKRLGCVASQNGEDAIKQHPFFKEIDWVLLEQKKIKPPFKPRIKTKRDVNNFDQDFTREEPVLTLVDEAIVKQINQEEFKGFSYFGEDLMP
The experiment in a line: Displacement of [3H]PDBu from full length recombinant human PKCepsilon expressed in baculovirus expression system after 5 mins by scintillation counting. The method, boiled down:
as §1

In assay [3] the target is T2, Ras guanyl-releasing protein 3 (Homo sapiens, UniProt Q8IV61).
T2 sequence (Q8IV61 whole entry): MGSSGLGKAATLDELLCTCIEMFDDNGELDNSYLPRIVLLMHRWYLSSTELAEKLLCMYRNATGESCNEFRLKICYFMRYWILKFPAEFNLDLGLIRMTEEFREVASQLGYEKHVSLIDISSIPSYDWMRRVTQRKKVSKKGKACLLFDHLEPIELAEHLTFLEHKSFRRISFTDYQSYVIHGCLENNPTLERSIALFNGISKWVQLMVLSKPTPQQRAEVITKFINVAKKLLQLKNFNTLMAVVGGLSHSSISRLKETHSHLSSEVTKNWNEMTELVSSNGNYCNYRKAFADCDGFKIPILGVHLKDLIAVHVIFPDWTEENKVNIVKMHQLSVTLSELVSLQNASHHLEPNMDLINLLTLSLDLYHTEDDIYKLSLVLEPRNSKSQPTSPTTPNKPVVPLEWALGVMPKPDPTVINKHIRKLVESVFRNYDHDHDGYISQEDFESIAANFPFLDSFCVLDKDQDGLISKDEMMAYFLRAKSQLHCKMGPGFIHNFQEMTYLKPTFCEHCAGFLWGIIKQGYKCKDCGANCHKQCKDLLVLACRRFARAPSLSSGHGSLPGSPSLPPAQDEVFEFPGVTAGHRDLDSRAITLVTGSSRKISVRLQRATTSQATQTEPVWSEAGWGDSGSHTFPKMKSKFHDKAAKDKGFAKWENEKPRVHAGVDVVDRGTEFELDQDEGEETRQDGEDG
The experiment in a line: Displacement of [3H]PDBu from full length MBP-tagged human RasGRP3 expressed in Escherichia coli BL21 (DE3) after 5 mins by scintillation counting. The method, boiled down:
as §1

For the molecule `O=C1OC(CO)(COC(=O)c2ccc(Cl)cc2)C/C1=C\c1ccc(Cl)cc1` (configuration not stated), the Ki in assay [1] amounted to 25.2 nM; in assay [2] it was 6.51 nM; in assay [3], 2.69 nM.

As for `Cn1cc(/C=C/C(=O)OCC2(CO)C/C(=C\c3cn(C)c4ccccc34)C(=O)O2)c2ccccc21` (configuration not stated), the Ki in assay [1] was 375 nM; in assay [2], 780 nM; in assay [3], 15.7 nM.

As to `CC(C)(C)C(=O)OCC1(CO)C/C(=C\c2ccc(Cl)cc2)C(=O)O1` (configuration not stated), the Ki worked out at 13.6 nM in assay [1], 2.57 nM in assay [2] and 0.53 nM in assay [3].

For `Cn1cc(/C=C2\CC(CO)(COC(=O)/C=C/c3ccccn3)OC2=O)c2ccccc21` (configuration not stated), the Ki amounted to 2310 nM in assay [1], 3410 nM in assay [2] and 69.7 nM in assay [3].

`COc1ccc(C(=O)OCC2(CO)C/C(=C\c3ccc(Cl)cc3)C(=O)O2)cc1` (configuration not stated): the Ki was 27.6 nM in assay [1], 7.1 nM in assay [2] and 2.25 nM in assay [3].

For the molecule `COc1ccc2c(c1)c(/C=C1\CC(CO)(COC(=O)C(C)(C)C)OC1=O)cn2C` (configuration not stated), the Ki was determined as 249 nM in assay [1], 208 nM in assay [2] and 4.76 nM in assay [3].

As to `CC(C)(C)C(=O)OCC1(CO)C/C(=C/c2coc3ccccc23)C(=O)O1` (configuration not stated), the inhibition constant (Ki) in assay [1] stood at 62.5 nM; in assay [2], 73.3 nM; in assay [3], 11.7 nM.

In the case of `CC(C)(C)C(=O)OCC1(CO)C/C(=C\c2cn(CC3CC3)c3ccccc23)C(=O)O1` (configuration not stated), the results for the Ki in assay [1], in assay [2] and in assay [3] were 29 nM, 60.6 nM and 3.58 nM, respectively.

Take `CCCC(CCC)C(=O)OCC1(CO)C/C(=C\c2cn(C)c3ccccc23)C(=O)O1` (configuration not stated): the figures for the Ki in assay [1], in assay [2] and in assay [3] were 31.7 nM, 42.8 nM and 0.84 nM, respectively.

As to `Cn1cc(/C=C2\CC(CO)(COC(=O)/C=C/c3ccccc3)OC2=O)c2ccccc21` (configuration not stated), the Ki in assay [1] stood at 439 nM; in assay [2] it was 672 nM; in assay [3], 25 nM.

For the molecule `CC(C)(C)C(=O)OCC1(CO)C/C(=C/c2csc3ccccc23)C(=O)O1` (configuration not stated), the Ki in assay [1] stood at 37 nM; in assay [2], 12.5 nM; in assay [3], 4.26 nM.

For `O=C1OC(CO)(COC(=O)c2ccc(Cl)cc2)C/C1=C\c1ccccn1` (configuration not stated), the Ki in assay [1] turned out to be 383 nM; in assay [2] it was 92.3 nM; in assay [3], 29 nM.

With `Cn1cc(/C=C2/CC(CO)(COC(=O)C(C)(C)C)OC2=O)c2cc([N+](=O)[O-])ccc21` (configuration not stated), the figures for the Ki in assay [1], in assay [2] and in assay [3] were above 30000 nM, above 30000 nM and 1390 nM, respectively.

Turning to `COc1ccc(C(=O)OCC2(CO)C/C(=C\c3ccccn3)C(=O)O2)cc1` (configuration not stated), the Ki in assay [1] was 1190 nM; in assay [2], 199 nM; in assay [3], 89.7 nM.

As to `COc1ccc(C(=O)OCC2(CO)C/C(=C\c3ccc(N(C)C)cc3)C(=O)O2)cc1` (configuration not stated), the Ki in assay [1] was determined as 128 nM; in assay [2], 18.2 nM; in assay [3] it was 7.48 nM.

On to `Cn1nc(/C=C2\CC(CO)(COC(=O)C(C)(C)C)OC2=O)c2ccccc21` (configuration not stated), for which the values for the Ki in assay [1], in assay [2] and in assay [3] were 184 nM, 131 nM and 7.22 nM, respectively.

For `COc1ccc(/C=C2\CC(CO)(COC(=O)C(C)(C)C)OC2=O)cc1` (configuration not stated), the Ki in assay [1] was found to be 72 nM; in assay [2] it was 10.1 nM; in assay [3], 1.09 nM.

On to `CN(C)c1ccc(C(=O)OCC2(CO)C/C(=C\c3cn(C)c4ccccc34)C(=O)O2)cc1` (configuration not stated), for which the Ki in assay [1] was found to be 186 nM; in assay [2] it was 220 nM; in assay [3], 18.2 nM.

Take `CN(C)c1ccc(C(=O)OCC2(CO)C/C(=C\c3ccccn3)C(=O)O2)cc1` (configuration not stated): the Ki was determined as 1480 nM in assay [1], 328 nM in assay [2] and 271 nM in assay [3].

Turning to `CC(C)(C)C(=O)OCC1(CO)C/C(=C\c2ccccn2)C(=O)O1` (configuration not stated), the inhibition constant Ki in assay [1] was found to be 3640 nM; in assay [2] it was 1120 nM; in assay [3], 192 nM.

`Cn1cc(/C=C2/CC(CO)(COC(=O)C(C)(C)C)OC2=O)c2cc(Cl)ccc21` (configuration not stated): the Ki in assay [1] amounted to 79.1 nM; in assay [2] it was 104 nM; in assay [3] it was 4.32 nM.

Regarding `Cn1cc(/C=C2\CC(CO)(COC(=O)C3CCCCC3)OC2=O)c2ccccc21` (configuration not stated), the Ki in assay [1] was 112 nM; in assay [2] it was 98.2 nM; in assay [3] it was 2.86 nM.

As to `COc1ccc(C(=O)OCC2(CO)C/C(=C\c3cn(C)c4ccccc34)C(=O)O2)cc1` (configuration not stated), the Ki worked out at 446 nM in assay [1], 380 nM in assay [2] and 26.5 nM in assay [3].

Turning to `Cn1cc(/C=C2\CC(CO)(COC(=O)C3CCC(C(C)(C)C)CC3)OC2=O)c2ccccc21` (configuration not stated), the values for the Ki in assay [1], in assay [2] and in assay [3] were 31.3 nM, 42 nM and 2.15 nM, respectively.

As for `COc1ccc(/C=C2\CC(CO)(COC(=O)c3ccc(OC)cc3)OC2=O)cc1` (configuration not stated), the Ki in assay [1] turned out to be 84.7 nM; in assay [2] it was 13.4 nM; in assay [3], 4.17 nM.

Take `CC(C)CC(CC(C)C)C(=O)OCC1(CO)C/C(=C\c2cn(C)c3ccccc23)C(=O)O1` (configuration not stated): the Ki came out at 39 nM in assay [1], 41.5 nM in assay [2] and 5.07 nM in assay [3].

For the molecule `Cn1cc(/C=C2\CC(CO)(COC(=O)C(C)(C)C)OC2=O)c2cc(Cl)ccc21` (configuration not stated), the Ki in assay [1] stood at 42.3 nM; in assay [2], 39.3 nM; in assay [3] it was 1.01 nM.

Turning to `Cn1cc(/C=C2\CC(CO)(COC(=O)C(C)(C)C)OC2=O)c2cc([N+](=O)[O-])ccc21` (configuration not stated), the Ki in assay [1] was above 30000 nM; in assay [2], above 30000 nM; in assay [3], 3490 nM.

`CC(C)(C)C(=O)OCC1(CO)C/C(=C\c2csc3ccccc23)C(=O)O1` (configuration not stated): the Ki in assay [1] is 28.8 nM; in assay [2], 8.17 nM; in assay [3] it was 1.67 nM.

Take `CN(C)c1ccc(/C=C2\CC(CO)(COC(=O)C(C)(C)C)OC2=O)cc1` (configuration not stated): the inhibitory constant (Ki) stood at 65.9 nM in assay [1], 7.87 nM in assay [2] and 1.07 nM in assay [3].

For `CC(C)Cn1cc(/C=C2\CC(CO)(COC(=O)C(C)(C)C)OC2=O)c2ccccc21` (configuration not stated), the Ki in assay [1] amounted to 15.6 nM; in assay [2] it was 19.4 nM; in assay [3], 3.03 nM.

Turning to `CN(C)c1ccc(/C=C2\CC(CO)(COC(=O)c3ccc(Cl)cc3)OC2=O)cc1` (configuration not stated), the Ki is 25.4 nM in assay [1], 6.39 nM in assay [2] and 1.81 nM in assay [3].

For `CN(C)c1ccc(C(=O)OCC2(CO)C/C(=C\c3ccc(Cl)cc3)C(=O)O2)cc1` (configuration not stated), the results for the Ki in assay [1], in assay [2] and in assay [3] were 30.4 nM, 9.5 nM and 2.73 nM, respectively.

Turning to `Cn1cc(/C=C2\CC(CO)(COC(=O)c3ccc(Cl)cc3)OC2=O)c2ccccc21` (configuration not stated), the Ki in assay [1] came out at 146 nM; in assay [2], 208 nM; in assay [3], 11.2 nM.

As for `CCCCCCC(=O)OCC1(CO)C/C(=C\c2cn(C)c3ccccc23)C(=O)O1` (configuration not stated), the results for the Ki in assay [1], in assay [2] and in assay [3] were 135 nM, 122 nM and 5.3 nM, respectively.

Turning to `CN(C)c1ccc(/C=C2\CC(CO)(COC(=O)c3ccc(N(C)C)cc3)OC2=O)cc1` (configuration not stated), the Ki in assay [1] worked out at 252 nM; in assay [2], 39.4 nM; in assay [3], 26.8 nM.

`CCCCn1cc(/C=C2\CC(CO)(COC(=O)C(C)(C)C)OC2=O)c2ccccc21` (configuration not stated): the Ki in assay [1] amounted to 25.6 nM; in assay [2], 19.2 nM; in assay [3], 1.87 nM.

With `COc1ccc(/C=C2\CC(CO)(COC(=O)c3ccc(Cl)cc3)OC2=O)cc1` (configuration not stated), the Ki came out at 30.1 nM in assay [1], 6.8 nM in assay [2] and 1.54 nM in assay [3].

With `COc1ccc(/C=C2\CC(CO)(COC(=O)c3ccc(N(C)C)cc3)OC2=O)cc1` (configuration not stated), the Ki amounted to 82.2 nM in assay [1], 18.3 nM in assay [2] and 7 nM in assay [3].
